Experimental data reported in ChEMBL document CHEMBL1629527, “In vitro antifungal activities of bis(alkylpyridinium)alkane compounds against pathogenic yeasts and molds” (Antimicrob Agents Chemother, 2010).

How the values were obtained:
[1] = system: Cryptococcus gattii species complex; assay: Antifungal activity against Cryptococcus gattii after 24 to 72 hrs by broth microdilution method; format: functional, Cryptococcus bacillisporus
How it was run: (§1)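 Broth microdilution MIC per CLSI M27-A3 (yeasts) or M38-A2 (molds). RPMI 1640 with L-glutamine, without bicarbonate, buffered to pH 7.0 with 0.165 M MOPS. Final test range for the compounds was 0.175–87.5 μM. Incubation at 35°C with visual reading at 24–72 h. MIC was the lowest concentration giving 100% inhibition versus the growth control (azoles 50% or 100%, by organism). Each isolate was run in duplicate in two independent experiments.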

[2] = system: Cryptococcus gattii species complex; assay: Antifungal activity against Cryptococcus gattii 05-200122 after 24 to 72 hrs by broth microdilution method; format: functional, Cryptococcus bacillisporus; how it was run: as §1
[3] = system: Aspergillus flavus; assay: Antifungal activity against Aspergillus flavus 05-203758 after 24 to 72 hrs by broth microdilution method; format: functional; how it was run: as §1
[4] = system: Candida tropicalis; assay: Antifungal activity against Candida tropicalis 04-202361 after 24 to 72 hrs by broth microdilution method; format: functional; how it was run: as §1
[5] = system: Meyerozyma guilliermondii; assay: Antifungal activity against Candida guilliermondii after 24 to 72 hrs by broth microdilution method; format: functional; how it was run: as §1
[6] = system: Cryptococcus neoformans; assay: Antifungal activity against Cryptococcus neoformans 05-202523 after 24 to 72 hrs by broth microdilution method; format: functional; how it was run: as §1
[7] = system: Candida albicans; assay: Antifungal activity against Candida albicans after 24 to 72 hrs by broth microdilution method; format: functional
How it was run: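 CLSI M27-A3 broth microdilution for yeasts in RPMI 1640 with L-glutamine and no bicarbonate, buffered with 0.165 M MOPS to pH 7.0. Compounds were dissolved in water and tested at 0.175–87.5 μM final, 35°C. MIC was read visually at 24–72 h as 100% inhibition versus growth control. For MFC, 30 μl from clear wells went onto SDA at 35°C for 48–72 h, reading the lowest concentration without colonies. Duplicates, two independent runs.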

[8] = system: Candida parapsilosis; assay: Antifungal activity against Candida parapsilosis ATCC 22019 after 24 to 72 hrs by broth microdilution method; format: functional; conditions: Lodderomyces parapsilosis; how it was run: as §1
[9] = system: Candida tropicalis; assay: Antifungal activity against Candida tropicalis after 24 to 72 hrs by broth microdilution method; format: functional; how it was run: as §1
[10] = system: Pichia kudriavzevii; assay: Antifungal activity against Candida krusei 04-202328 after 24 to 72 hrs by broth microdilution method; format: functional; how it was run: as §1
[11] = system: Pichia kudriavzevii; assay: Antifungal activity against Candida krusei after 24 to 72 hrs by broth microdilution method; format: functional; how it was run: as §1
[12] = Antifungal activity against Paecilomyces lilacinus 05-200601 after 24 to 72 hrs by broth microdilution method; format: functional; conditions: Purpureocillium lilacinum
How it was run: (§2)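 Mold isolates subcultured on potato dextrose agar, then tested by CLSI M38-A2 broth microdilution in RPMI 1640 (L-glutamine, no bicarbonate) buffered to pH 7.0 with 0.165 M MOPS. Compounds were dissolved in water and tested at a final 0.175–87.5 μM. Plates were incubated at 35°C. MIC was read visually as the lowest concentration giving 100% inhibition versus the growth control. Each isolate was run in duplicate in two independent experiments.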

[13] = system: Candida albicans; assay: Antifungal activity against Candida albicans ATCC 10231 after 24 to 72 hrs by broth microdilution method; format: functional; how it was run: as §1
[14] = system: Lichtheimia corymbifera; assay: Antifungal activity against Absidia corymbifera 04-200170 after 24 to 72 hrs by broth microdilution method; format: functional; how it was run: as §1
[15] = system: Candida dubliniensis; assay: Antifungal activity against Candida dubliniensis after 24 to 72 hrs by broth microdilution method; format: functional; how it was run: as §1
[16] = system: Rhizopus arrhizus; assay: Antifungal activity against Rhizopus oryzae 05-203111 after 24 to 72 hrs by broth microdilution method; format: functional; how it was run: as §2
[17] = system: Candida parapsilosis; assay: Antifungal activity against Candida parapsilosis after 24 to 72 hrs by broth microdilution method; format: functional; conditions: Lodderomyces parapsilosis; how it was run: as §1
[18] = system: Nakaseomyces glabratus; assay: Antifungal activity against Candida glabrata 04-202345 after 24 to 72 hrs by broth microdilution method; format: functional; how it was run: as §1
[19] = system: Nakaseomyces glabratus; assay: Antifungal activity against Candida glabrata after 48 to 72 hrs; format: functional
How it was run: (§3)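 MFC: after the MIC read, 30-μl aliquots from each well without visible growth were plated onto Sabouraud dextrose agar and incubated at 35°C. Reading was at 48–72 h for yeasts and up to 7 days for molds. MFC was the lowest concentration with no colonies.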

[20] = system: Candida parapsilosis; assay: Antifungal activity against Candida parapsilosis 04-202398 after 24 to 72 hrs by broth microdilution method; format: functional; conditions: Lodderomyces parapsilosis; how it was run: as §1
[21] = system: Aspergillus terreus; assay: Antifungal activity against Aspergillus terreus 05-202844 after 24 to 72 hrs by broth microdilution method; format: functional; how it was run: as §1
[22] = system: Nakaseomyces glabratus; assay: Antifungal activity against Candida glabrata after 24 to 72 hrs by broth microdilution method; format: functional; how it was run: as §1
[23] = system: Cryptococcus neoformans; assay: Antifungal activity against Cryptococcus neoformans ATCC 90112 after 24 to 72 hrs by broth microdilution method; format: functional; how it was run: as §1
[24] = system: Cryptococcus neoformans; assay: Antifungal activity against Cryptococcus neoformans after 24 to 72 hrs by broth microdilution method; format: functional; how it was run: as §1
[25] = system: Pichia kudriavzevii; assay: Antifungal activity against Candida krusei after 48 to 72 hrs; format: functional; how it was run: as §3
[26] = system: Fusarium solani; assay: Antifungal activity against Fusarium solani 04-203102 after 24 to 72 hrs by broth microdilution method; format: functional; how it was run: as §2
[27] = system: Scedosporium apiospermum; assay: Antifungal activity against Scedosporium apiospermum 05-203100 after 24 to 72 hrs by broth microdilution method; format: functional; how it was run: as §2
[28] = system: Cunninghamella bertholletiae; assay: Antifungal activity against Cunninghamella bertholletiae 99-12187 after 24 to 72 hrs by broth microdilution method; format: functional; how it was run: as §1
[29] = system: Aspergillus flavus; assay: Antifungal activity against Aspergillus flavus ATCC 204304 after 24 to 72 hrs by broth microdilution method; format: functional; how it was run: as §1
[30] = system: Cryptococcus neoformans; assay: Antifungal activity against Cryptococcus neoformans 05-202523 after 48 to 72 hrs; format: functional; how it was run: as §3
[31] = system: Cryptococcus gattii species complex; assay: Antifungal activity against Cryptococcus gattii after 48 to 72 hrs; format: functional, Cryptococcus bacillisporus; how it was run: as §3
[32] = system: Candida tropicalis; assay: Antifungal activity against Candida tropicalis after 48 to 72 hrs; format: functional; how it was run: as §3
[33] = system: Candida parapsilosis; assay: Antifungal activity against Candida parapsilosis after 48 to 72 hrs; format: functional; how it was run: as §3
[34] = system: Aspergillus fumigatus; assay: Antifungal activity against Aspergillus fumigatus 05-203114 after 24 to 72 hrs by broth microdilution method; format: functional; how it was run: as §1
[35] = system: Exophiala spinifera; assay: Antifungal activity against Exophiala spinifera 03-200803 after 24 to 72 hrs by broth microdilution method; format: functional; how it was run: as §2

`C=CCCCc1cc[n+](CCCCCCCCCCCC[n+]2ccc(CCCC=C)cc2)cc1.[Cl-].[Cl-]` gave an MIC [1] of 1.81 µg/mL, an MIC50 [1] of 1.48 µg/mL and an MIC90 [1] of 2.94 µg/mL. It also gave an MIC [2] of 1.48 µg/mL, an MIC [3] of over 47.3 µg/mL and an MIC [4] of 1.48 µg/mL. It also gave an MIC [5] of 1.69 µg/mL, an MIC50 [5] of 1.47 µg/mL and an MIC90 [5] of 1.47 µg/mL. For the same molecule, the MIC [6] was 11.8 µg/mL, the MIC [7] was 1.28 µg/mL and the MIC50 [7] was 1.47 µg/mL. It also gave an MIC90 [7] of 1.47 µg/mL, an MIC [8] of 1.48 µg/mL and an MIC [9] of 0.746 µg/mL. It also gave an MIC50 [9] of 0.75 µg/mL, an MIC90 [9] of 1.47 µg/mL and an MIC [10] of 11.8 µg/mL. It also gave an MIC [11] of 3.38 µg/mL, an MIC50 [11] of 2.94 µg/mL and an MIC90 [11] of 5.87 µg/mL. The MIC [12] was over 47.3 µg/mL, the MIC [13] was 1.48 µg/mL and the MIC [14] was over 47.3 µg/mL. The MIC [15] was 2.22 µg/mL, the MIC50 [15] was 1.47 µg/mL and the MIC90 [15] was 2.93 µg/mL. For the same molecule, the MIC [16] was 5.9 µg/mL, the MIC [17] was 23.5 µg/mL and the MIC50 [17] was 23.5 µg/mL. The MIC90 [17] was 23.5 µg/mL, the MIC [18] was 1.5 µg/mL and the MFC50 [19] was 1.47 µg/mL. It also gave an MFC90 [19] of 5.87 µg/mL, an MFC ([19]; Nakaseomyces glabratus) of 0.75 µg/mL and an MIC [20] of 47.3 µg/mL. It also gave an MIC [21] of 1.48 µg/mL, an MIC [22] of 0.975 µg/mL and an MIC50 [22] of 1.47 µg/mL. For the same molecule, the MIC90 [22] was 1.47 µg/mL, the MIC [23] was 11.8 µg/mL and the MIC [24] was 3.83 µg/mL. The MIC50 [24] was 2.94 µg/mL, the MIC90 [24] was 5.87 µg/mL and the MFC50 [25] was 5.87 µg/mL. The MFC90 [25] was 11.74 µg/mL, the MFC ([25]; Pichia kudriavzevii) was 0.75 µg/mL and the MIC [26] was 47.3 µg/mL. For the same molecule, the MIC [27] was 11.8 µg/mL, the MIC [28] was over 47.3 µg/mL and the MIC [29] was over 47.3 µg/mL. It also gave an MFC [30] of 23.7 µg/mL, an MFC50 [31] of 2.94 µg/mL and an MFC90 [31] of 2.94 µg/mL. The MFC ([31]; Cryptococcus gattii species complex) was 2.94 µg/mL, the MFC50 [32] was 0.75 µg/mL and the MFC90 [32] was 1.47 µg/mL. For the same molecule, the MFC ([32]; Candida tropicalis) was 0.37 µg/mL, the MFC50 [33] was 23.5 µg/mL and the MFC90 [33] was 23.5 µg/mL. For the same molecule, the MFC ([33]; Lodderomyces parapsilosis) was 23.5 µg/mL, the MIC [34] was over 47.3 µg/mL and the MIC [35] was 0.74 µg/mL.
